E-selectin induc = E-selectin induction on HUVECs; hit rate 0.37% among 260,000; HUVEC E-selectin immunofluorescence imaging; normalized: neutral wells 0, TNF-alpha wells 100; activation, % at 7.58 µM; P16581; AID 686992;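 active = mean E-selectin-positive cell signal at least 10% of the positive control, reached in at least 60% of replicates, without over 20% cell loss; inconclusive = no rule given, readout overlaps actives, possibly toxicity-flagged; inactive = the rest, including those meeting only one limit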
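Assay system: HUVEC primary endothelial cells. Input: 3,000 HUVEC seeded per well. Doses: one compound dose added by pin transfer. Read-out basis: % PE-positive cells. Benchmarks: TNF-alpha high, DMSO low. Detection: immunofluorescence imaging. Buffer or medium: EGM-2, gelatin.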
SIRT5 inh = inhibitors of human sirtuin-5 desuccinylase | Purified SirT5, succinyl-peptide AMC, trypsin-coupled fluorescence | inhibition, % at 15 µM | Q9NXA8 | hit rate 1.1% among 330,000; in the data active = inhibition above about 15%; inconclusive = no clear call, values can overlap the other calls
Target sequence (Q9NXA8 whole entry, looked up): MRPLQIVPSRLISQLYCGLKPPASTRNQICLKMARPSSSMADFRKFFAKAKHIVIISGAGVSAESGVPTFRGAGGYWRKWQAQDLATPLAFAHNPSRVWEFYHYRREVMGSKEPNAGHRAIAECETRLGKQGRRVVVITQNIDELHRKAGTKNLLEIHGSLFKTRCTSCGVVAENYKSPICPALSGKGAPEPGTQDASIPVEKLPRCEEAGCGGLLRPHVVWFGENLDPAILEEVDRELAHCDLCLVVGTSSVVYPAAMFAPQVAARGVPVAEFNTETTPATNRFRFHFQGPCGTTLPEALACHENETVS
DENV2 CPE = protects cells from dengue virus 2 cytopathic effect. DENV2-infected cells, cytopathic effect rescue, plate reader. CPE inhibition, % at 9.99 µM. hit rate 1.7% among 350,000. AID 651640; in the data active = CPE inhibition above about 20%, passing the limit was not always enough; inconclusive = no clear call, values can overlap the other calls; tested in BHK-21 cells;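 note: 0% = median of neutral control wells and 100% = median of positive control wells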
An asterisk follows results filed as active; ? = inconclusive; · = no result shown. Hits are enriched below; roughly 2.9% of the tested compounds scored in any of these assays.

SMILES	E-selectin induc	SIRT5 inh	DENV2 CPE
COc1ccc(S(=O)(=O)N(C)C[C@@H]2Oc3ccc(NS(=O)(=O)c4c(C)noc4C)cc3C(=O)N([C@@H](C)CO)C[C@H]2C)cc1	189*	6	·
C[C@H](CO)N1C[C@H](C)[C@@H](CN(C)S(=O)(=O)c2ccc(F)cc2)Oc2ccc(NS(=O)(=O)c3cccs3)cc2CC1=O	0	2	2
CCNC(=O)C[C@@H]1CC[C@@H]2[C@H](COC[C@@H](O)CN2C(=O)Nc2ccc3c(c2)OCO3)O1	0	8	-2
O=C1CN(Cc2ccccc2)CC(=O)N1	·	-2	9
C[C@@H]1CN([C@H](C)CO)C(=O)c2cc(NS(C)(=O)=O)ccc2O[C@@H]1CN(C)Cc1ccc(C(F)(F)F)cc1	110*	-1	-9
Cc1ccc([C@@H]2CC=C(C(=O)O)[C@H](c3ccc(Br)cc3)N2S(=O)(=O)c2ccc(C)cc2)cc1	0	4	4
Cc1ccccc1CN1CCNC(=O)C1CC(=O)O (stereo not drawn)	0	0	33*
O=[N+]([O-])c1cccc2nc3ccccc3c(NCCCn3ccnc3[N+](=O)[O-])c12	·	4	7
Cc1cccc(NC(=O)NCc2ccc3c(c2)cc(C)n3C)c1	56*	2	9
CC(=O)c1c(C)[nH]c(C(=O)OCc2c(F)cccc2Cl)c1C	·	-7	0
COC(=O)C1=NNC(C(=O)OC)C1c1ccccc1 (stereo not drawn)	·	·	4
COc1ccccc1-c1ccc2c(c1)O[C@H](CN(C)Cc1ccc3c(c1)OCO3)[C@H](C)CN([C@@H](C)CO)S2(=O)=O	·	?	-1
CCOC(=O)[C@@H]1[C@H]2COc3ccc(Br)cc3[C@@H]2N2C(=O)N(c3cccc(F)c3)C(=O)[C@@]12C	·	·	93*
CC(=O)Cn1cnc2scc(-c3ccc(C)c(C)c3)c2c1=O	·	-4	0
Cc1nc2cc(Cl)c(Cl)cc2n1CCCO	·	-2	12
COc1ccc(S(=O)(=O)Nc2ccc3c(c2)C(=O)N([C@H](C)CO)C[C@@H](C)[C@@H](CN(C)S(=O)(=O)c2ccc(Cl)cc2)O3)cc1	1	20*	-9
CCOCCCNC(=O)/C(C#N)=C/c1cc(OC)c(O)c([N+](=O)[O-])c1	2	4	-7
C[C@H](CO)N1C[C@H](C)[C@H](CN(C)Cc2cccc(C(F)(F)F)c2)Oc2ncc(C#Cc3ccccc3)cc2C1=O	0	29*	3
Cc1ccc(S(=O)(=O)Nc2cccc3c2O[C@H](CN(C)Cc2ccc(C(=O)Nc4ccccc4N)cc2)[C@@H](C)CN([C@@H](C)CO)C3=O)cc1	0	·	4
C[C@H](CO)N1C[C@H](C)[C@H](CN(C)Cc2ccc(F)cc2)Oc2ncc(-c3cccc(C(F)(F)F)c3)cc2C1=O	1	-2	2
O=C(NC1CCCCC1)N[C@@H]1C=C[C@@H](CC(=O)N2CCOCC2)O[C@@H]1CO	0	6	-3
COc1ccccc1/C=C1\SC(=S)N(CCC(=O)Nc2ccc(C(=O)O)c(O)c2)C1=O	0	46*	9
Cc1cc2oc(C(=O)NCCc3ccc(S(N)(=O)=O)cc3)c(C)c2cc1C	2	-4	3
Cc1ccc(N2C(=O)C(Cl)=C(N3CCCCCC3)C2=O)cc1	0	1	-3
C=C(C)CNC(=O)c1ccc(OC2CCN(S(=O)(=O)N(C)C)CC2)cc1	·	0	-4
SMILES	E-selectin induc	SIRT5 inh	DENV2 CPE
C[C@@H]1CN([C@H](C)CO)C(=O)c2cc(N(C)C)ccc2O[C@@H](C)CCCCO[C@H]1CN(C)S(=O)(=O)c1cn(C)cn1	0	-6	3
C[C@@H]1CN([C@H](C)CO)C(=O)c2cc(C3=CCCCC3)cnc2O[C@H]1CN(C)C(=O)c1ccc2c(c1)OCO2	2	7	54*
COc1cccc(-n2c(Cc3cc(=O)[nH]c(=O)[nH]3)nnc2SCC(=O)N2CCCCCC2)c1	·	·	69*
O=C(C[C@H]1C=C[C@H](NC(=O)C2CCC2)[C@H](CO)O1)NCc1ccccc1Cl	0	9	-1
CCOC(=O)Nc1cc(N)ncn1	2	-2	-3
COc1ccccc1NC(=O)N1CCCCN2[C@H](C1)[C@H](c1ccc(C#CC3CCCC3)cc1)[C@@H]2CO	-1	7	9
O=C(Cc1n[nH]c(=O)c2ccccc12)Nc1cccc(S(=O)(=O)N2CCCC2)c1	-1	-5	0
CC(C)C1Cc2[nH]c(=S)[nH]c(=O)c2C(c2ccc(Cl)cc2)O1 (stereo not drawn)	0	-3	-6
CC(=O)N1CC2(C1)[C@H](c1ccc(-c3ccc(C#N)cc3)cc1)[C@H](CO)N2CCC(F)(F)F	0	6	33*

Compound activity (PubChem BioAssay)
